Sampled rows, rich in hits. Any-hit rate of the full collection: about 2.8%.
NPY Y2 blocker: NPY-Y2 (human) receptor antagonism. inhibition, % at 2.7 µM. NPY-Y2 expressing cells, antagonist mode. 0.99% of 140,000 active. AID 793; in the data active = inhibition above about 17%
EP2 modulator: modulators of human EP2 prostaglandin E2 receptor. 0.83% of 260,000 active. induction, % at 25 µM. EP2-expressing cells, cAMP HTRF FRET, PGE2 co-stimulation;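 active = compounds whose cAMP rise, as percent of the full-agonist control response, exceeds 60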;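 also: rat C6 glioma line stably carrying human EP2 under a CMV promoter; the protocol text gives 20 µM as final concentration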
Target sequence (P43116 whole entry, looked up): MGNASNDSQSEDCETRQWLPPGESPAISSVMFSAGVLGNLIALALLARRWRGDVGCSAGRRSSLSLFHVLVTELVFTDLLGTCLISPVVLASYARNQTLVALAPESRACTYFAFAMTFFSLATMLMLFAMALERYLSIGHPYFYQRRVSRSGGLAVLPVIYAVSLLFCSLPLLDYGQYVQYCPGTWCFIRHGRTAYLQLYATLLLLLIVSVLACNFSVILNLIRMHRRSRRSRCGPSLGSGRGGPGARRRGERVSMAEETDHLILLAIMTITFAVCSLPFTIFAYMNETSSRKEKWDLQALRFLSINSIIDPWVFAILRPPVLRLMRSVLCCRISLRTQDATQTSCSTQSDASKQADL
NPY Y1 blocker: blocks the human neuropeptide Y Y1 receptor; P25929; HEK293-CNG Y1 cells, membrane potential fluorescence; NPY at EC95, then isoproterenol; inhibition, % at 3.6 µM; 1% of 200,000 active; AID 1040;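 active = inhibition above the campaign mean inhibition of all tested compounds plus 3 SD, cut at about 20% in these data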
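Assay system: HEK293 Y1/CNG channel cell line; Doses: single compound dose of 3.6 µM, 0.4% DMSO; Timing: dye 3 h, compound 60 min room temperature, stimulation 45 min; Technique: Membrane-potential fluorescent dye readout; Measure: % inhibition of NPY effect.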
PGE2 EP2 inh: inhibitors of human EP2 prostaglandin E2 receptor; P43116; inhibition, % at 25 µM; 0.52% of 260,000 active; C6 glioma cells expressing human EP2, cAMP TR-FRET; cells stimulated with saturating PGE2; AID 1422;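 active = percent inhibition above 40 after rounding to a whole number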;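 also: rat C6 glioma host cells with rolipram phosphodiesterase inhibitor present; the protocol text gives 20 µM as final concentration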
NPY-Y1 PAM-ag: potentiators or agonists of human neuropeptide Y receptor Y1. P25929. NPY-Y1 expressing cells, potentiator/agonist activation. activation, % at 3.6 µM. 0.37% of 220,000 active. AID 1304; in the data active = activation above about 33%, passing the limit was not always enough;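 also: cells stimulated with NPY at EC10 then isoproterenol at EC100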
NPY-Y2 PAM-ag: potentiates or activates human NPY-Y2 receptor | activation, % at 3.6 µM | cells expressing NPY-Y2, potentiator/agonist read-out | P49146 | 0.45% of 220,000 active; in the data active = activation above about 27%;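 also: cells stimulated with NPY near EC25 plus isoproterenol at EC100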
A number is an active result; ! = not confirmed by another sample.

Screening CC(NCCCN(C)C)C(=O)N1CCCCC1C (configuration not stated) returned EP2 modulator inactive and PGE2 EP2 inh inactive.
O=C1C=CC(=O)N1CCCCCCN1C(=O)C=CC1=O was read as NPY Y2 blocker inactive, EP2 modulator inactive, NPY Y1 blocker inactive, PGE2 EP2 inh 135.0, NPY-Y1 PAM-ag inactive and NPY-Y2 PAM-ag inactive.
Screening Cc1ccc(S(=O)(=O)c2ccc(C)cc2)cc1 returned NPY Y2 blocker inactive, EP2 modulator inactive, NPY Y1 blocker inactive, PGE2 EP2 inh inactive, NPY-Y1 PAM-ag inactive and NPY-Y2 PAM-ag inactive.
`C(=C\c1ccccc1)/CSc1nnc(-c2cnccn2)n1Cc1ccco1` gave NPY Y2 blocker 21.5, EP2 modulator inactive, NPY Y1 blocker inactive, PGE2 EP2 inh inactive, NPY-Y1 PAM-ag inactive and NPY-Y2 PAM-ag inactive.
Screening CC[C@@]1(O)C(=O)OCc2c1cc1n(c2=O)Cc2cc3c(CN(C)C)c(O)ccc3nc2-1 returned EP2 modulator inactive and PGE2 EP2 inh 58!.
Screening CCOc1ccccc1-n1c(SCC(=O)N2CCCCCC2)nnc1-c1ccncc1 returned EP2 modulator inactive and PGE2 EP2 inh inactive.
`CC(=O)NCCn1c(SCc2ccc(C)cc2)nc2ccccc2c1=O` gave NPY Y2 blocker inactive, EP2 modulator inactive, NPY Y1 blocker inactive, PGE2 EP2 inh inactive, NPY-Y1 PAM-ag inactive and NPY-Y2 PAM-ag inactive.
CCn1c(=O)oc2cc(S(=O)(=O)N3CCC(O)(c4ccccc4)C3)ccc21 (configuration not stated) was read as EP2 modulator inactive and PGE2 EP2 inh inactive.
Screening CCC(C)NS(=O)(=O)c1ccc(NC(=O)C(Sc2ccccc2)c2ccccc2)cc1 (configuration not stated) returned NPY Y2 blocker inactive, EP2 modulator inactive, NPY Y1 blocker inactive, PGE2 EP2 inh inactive, NPY-Y1 PAM-ag inactive and NPY-Y2 PAM-ag inactive.
Cc1cc(=Nc2ccc3c(c2)c(N)cc(C)[n+]3C)nc(N)n1C was read as EP2 modulator inactive and PGE2 EP2 inh 42.4.
COC(C(=O)N1CCC(n2cnc3cccnc32)CC1)c1ccccc1 (configuration not stated) was read as EP2 modulator inactive and PGE2 EP2 inh inactive.
For O=C(CCc1ccccc1)Nc1c(F)c(F)c(F)c(F)c1F the results were NPY Y2 blocker inactive, EP2 modulator inactive, NPY Y1 blocker 33, PGE2 EP2 inh inactive, NPY-Y1 PAM-ag inactive and NPY-Y2 PAM-ag inactive.
Cc1ccc(C)c(NC(=O)c2cc(-c3ccccc3)nn2-c2ccccc2)c1 was read as NPY Y2 blocker inactive, EP2 modulator 64, NPY Y1 blocker inactive, PGE2 EP2 inh inactive, NPY-Y1 PAM-ag inactive and NPY-Y2 PAM-ag inactive.
For Cc1cccc2cc(CN(Cc3ccccc3)Cc3nnnn3C3CCCC3)c(=O)[nH]c12 the results were EP2 modulator inactive and PGE2 EP2 inh inactive.
CCOC(=O)c1sc(NC(=O)CSc2ccc(-c3nc4ccccc4[nH]3)cn2)c(C#N)c1C was read as EP2 modulator inactive and PGE2 EP2 inh inactive.
For CCOc1cc(/C=N/NC(N)=O)cc(Br)c1OCc1ccccc1F the results were NPY Y2 blocker inactive, EP2 modulator 62, NPY Y1 blocker inactive, PGE2 EP2 inh inactive, NPY-Y1 PAM-ag inactive and NPY-Y2 PAM-ag inactive.
N#Cc1cn(-c2ccccc2)nc1C(=O)c1ccccc1 was read as NPY Y2 blocker inactive, EP2 modulator 62.4, NPY Y1 blocker inactive, PGE2 EP2 inh inactive, NPY-Y1 PAM-ag inactive and NPY-Y2 PAM-ag inactive.
COc1ccccc1CN1CCC(C(=O)NC(C)(C)C)CC1 was read as EP2 modulator inactive and PGE2 EP2 inh inactive.
`CCSc1nc2ccccc2n1S(=O)(=O)c1ccccc1` gave NPY Y2 blocker inactive, EP2 modulator inactive, NPY Y1 blocker inactive, PGE2 EP2 inh inactive, NPY-Y1 PAM-ag inactive and NPY-Y2 PAM-ag inactive.
For CCCc1ccc(Oc2c(-c3ccc(O)c(C)c3O)n[nH]c2C)cc1 the results were NPY Y2 blocker inactive, EP2 modulator inactive, NPY Y1 blocker inactive, PGE2 EP2 inh inactive, NPY-Y1 PAM-ag inactive and NPY-Y2 PAM-ag inactive.
For CCN1C(=O)C=CC1=O the results were EP2 modulator inactive and PGE2 EP2 inh inactive.
`COCCNc1c2c(nc3c(-c4cccs4)c(C)nn13)CCC2` gave EP2 modulator inactive.
For OCCN1CCN(c2nc(NCc3ccco3)c3ccccc3n2)CC1 the results were NPY Y2 blocker inactive, EP2 modulator inactive, NPY Y1 blocker inactive, PGE2 EP2 inh inactive, NPY-Y1 PAM-ag inactive and NPY-Y2 PAM-ag inactive.
For CCSc1nc2sc3c(c2c2nnc(SCC(=O)NCc4ccco4)n12)CCCC3 the results were NPY Y2 blocker inactive, NPY Y1 blocker inactive, PGE2 EP2 inh 49.4, NPY-Y1 PAM-ag inactive and NPY-Y2 PAM-ag inactive.
Screening O[N+]1=CC=CCC1=S.On1ccccc1=S.[Zn] returned EP2 modulator inactive and PGE2 EP2 inh 118.
For CCN1CCCC1CN(Cc1ccccn1)Cc1cccs1 (configuration not stated) the results were EP2 modulator inactive and PGE2 EP2 inh inactive.
`Cc1nc2ncnn2c(Nc2cccc(Cl)c2C)c1C` gave EP2 modulator inactive and PGE2 EP2 inh inactive.
`CCOCCCNC(=O)c1ccc(N2CCCC2)c(NS(=O)(=O)c2ccc(C)cc2)c1` gave EP2 modulator inactive, NPY Y1 blocker inactive, PGE2 EP2 inh inactive, NPY-Y1 PAM-ag 58 and NPY-Y2 PAM-ag 33.
Screening CCOC(=O)c1sc(N(Cc2ccccc2)C(=O)COC(=O)c2ccc(O)cc2)nc1C returned NPY Y2 blocker 26, EP2 modulator inactive, NPY Y1 blocker 42, PGE2 EP2 inh inactive, NPY-Y1 PAM-ag inactive and NPY-Y2 PAM-ag inactive.
Screening COc1ccc(-c2nn3c(C4CCCCC4)nnc3s2)cc1OC returned NPY Y2 blocker inactive, EP2 modulator 61, NPY Y1 blocker inactive, PGE2 EP2 inh inactive, NPY-Y1 PAM-ag inactive and NPY-Y2 PAM-ag inactive.
`Cn1ccnc1CNS(=O)(=O)c1ccc2c(c1)oc(=O)n2C` gave EP2 modulator inactive and PGE2 EP2 inh inactive.
C/C(N[O-])=C(\C)[N+]([O-])=[Co].CC(=N\[O-])/C(C)=N/[O-].C[CH-][C@@H](C)O.c1ccncc1 was read as EP2 modulator inactive and PGE2 EP2 inh 41.7.
Screening N#Cc1c(NCCN)nc(-c2ccccc2)c2c1CCCC2 returned NPY Y2 blocker 24, EP2 modulator inactive, NPY Y1 blocker 29, PGE2 EP2 inh inactive, NPY-Y1 PAM-ag inactive and NPY-Y2 PAM-ag inactive.
O=C(c1ccc(F)cc1)c1ccc(N2CCCC2)cc1 was read as NPY Y2 blocker inactive, EP2 modulator inactive, NPY Y1 blocker 21, PGE2 EP2 inh inactive, NPY-Y1 PAM-ag inactive and NPY-Y2 PAM-ag inactive.
O=C(C1=C(O)C(=O)N(Cc2ccccc2)C1c1cccs1)c1ccco1 (configuration not stated) was read as EP2 modulator inactive and PGE2 EP2 inh inactive.
Screening Cc1cc(-c2cnc(C)nc2C2CCN(C(=O)Cc3ccc4c(c3)OCO4)CC2)on1 returned EP2 modulator inactive.
O=C1c2ccccc2[C@@H]([C@H]2c3ccccc3C(=O)c3cc(Br)ccc32)c2ccc(Br)cc21 was read as EP2 modulator inactive and PGE2 EP2 inh 54.

Screens (PubChem BioAssay)
